In PubChem BioAssay AID2607 (Broad Institute, 2010) one finds EC50 data, which are given here for 14 molecules.

The test system of the test is DRD fibroblasts (non-viral oncogenic) viability, Alamar Blue fluorescence, 48 h. Kind of test: cytotoxicity in DRD fibroblasts, dose response, cell-based, fluorescence, Alamar Blue, powder samples (AID 2607). In a few lines: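 Assay system – DRD fibroblasts · Amount – 1000 DRD cells per well · Dosing – two-fold dilution series, 0.01 to 5.33 µg/mL final compound · Buffer or medium – DMEM/M199 plus FBS · Incubation – 48 h compound at 37 °C, ~16 h dye · Technique – Alamar blue fluorescence, excitation 544 nm, emission 590 nm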
As usually defined, the EC50 is the midpoint of the concentration-response curve. As to `COc1cccc(N(C(=O)CCl)C(C(=O)NCCc2ccccc2)c2cccs2)c1` (centres undefined), the EC50 was 145 nM.
As for `CCOc1ccc(Nc2nc(N)nc(CCl)n2)cc1`, the figure is 183 nM; as for `Cc1ccc(N(C(=O)CCl)C(C(=O)NC2CCCCC2)c2cccnc2)cc1C` (centres undefined), 147 nM.
As for `COc1ccc(N(C(=O)CCl)C(C(=O)NCCc2ccccc2)c2cccs2)cc1Cl` (centres undefined), the half-maximal effective concentration (EC50) is 34 nM.
`Nc1nc(CCl)nc(Nc2ccc3ccccc3c2)n1`: the EC50 was 82 nM.
For `COc1ccc(N(C(=O)CCl)C(C(=O)NCCc2ccccc2)c2cccs2)cc1` (centres undefined), the EC50 is 214 nM.
Next, `COC(=O)[C@@H]1Cc2c([nH]c3ccccc23)C(C)(C)N1C(=O)CCl`: 467 nM; `C=CCOc1ccccc1CN(C(=O)CCl)c1ccc2c(c1)OCO2`: 1140 nM; `COc1ccc(C(C(=O)NC2CCCCC2)N(C(=O)CCl)c2cccc(Cl)c2)cc1` (centres undefined): 137 nM.
With `Cc1ccc(C2CC(c3cccs3)=NN2C(=O)CCl)cc1` (centres undefined), the 50% effective concentration (EC50) is 1210 nM.
Next, `COc1ccc(C(C(=O)NC2CCCCC2)N(C(=O)CCl)c2ccc(C)cc2)cc1` (centres undefined): 143 nM; `COc1ccc(CN(CCC(c2ccccc2)c2ccc(OC(C)C)cc2)C(=O)CCl)cc1OC` (centres undefined): 622 nM.
On to `CCCCCCCN(C(=O)CCl)c1cccc(C)c1`, for which the EC50 was 171 nM.
As for `O=C(CCl)N=c1sccn1Cc1ccccc1Cl`, the figure is 183 nM.
